Data on 3 compounds can be found in PMC4441290 (International Journal of Oncology, 2015).

Marks after values point to notes of the source that are not given here.

Data set [1] deals with F3II mouse mammary carcinoma cells. Put plainly: Cell proliferation assay. The data set is classed as cell-based. The following applies: 72 h, concentration-dependent. Put shortly:
(§1)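 Cells seeded at 2.5×10^3 per 200 μl in complete DMEM (10% FBS, 2 mM glutamine), attached overnight. They were then exposed to peptide (100–1,500 nM) or vehicle for 72 h at 37°C, 5% CO2. MTT was added for 4 h, the product dissolved in DMSO, and absorbance read at 570 nm. Untreated control OD was set as 100% viability. Results came from at least three independent experiments, mean ± SEM.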

For data set [2], the system named is VWF. The following applies: after i.v. injection ref 4; cited from earlier work.
Data set [3] deals with human V2r. The following applies: cited from earlier work; for Ki: human V2r ref 5.
Data set [4] concerns MDA-MB-231 cells. Put plainly: Clonogenic. The format is cell-based, human. The following applies: read-out: IC50 colony formation; MDA-MB-231, 7 days. Put shortly: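 MDA-MB-231 cells were grown in complete medium containing peptide (100–1,500 nM), with medium plus peptide renewed after 72 h. Colonies of >50 cells were counted 7 days after seeding. IC50 was derived by linear regression of the concentration–inhibition plot. Data are from at least three independent experiments, mean ± SEM.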

The subject of data set [5] is MCF-7 human breast carcinoma cells. Put plainly: Cell proliferation assay. The data set is classed as cell-based. The following applies: 72-h exposure, 100–1,500 nM. Put shortly: as §1
Data set [6] can be described thus: Acute toxicology study. The data set is classed as in vivo, Wistar rats. The settings on record: for ALT / AST / Creatinine / Direct bilirubin / Fibrinogen / GGT / Glucose / Hematocrit / RBC / Total protein / WBC / Weight: 72 h, mean ± SD.
Data set [7] concerns F3II mammary tumours. Put plainly: F3II subcutaneous tumour progression and spontaneous lung metastases. The format is in vivo, BALB/c mice. Put shortly:
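Syngeneic female BALB/c mice were injected s.c. with 2×10^5 F3II cells. Dosing started 7 days later, at tumours of ~50 mm3, with 0.3 μg/kg i.v. thrice weekly against a saline vehicle. Caliper volumes were calculated as 0.52 × width² × length. Mice were necropsied on day 50, and Bouin-fixed lungs were scored for macroscopic nodules under a dissecting microscope. Data are mean ± SD.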

In data set [8] the test system is MDA-MB-231 xenografts. The experiment in a line: MDA-MB-231 xenograft tumour progression. The data set is classed as in vivo, BALB/c athymic mice. The settings on record: 0.3 μg/kg i.v. thrice weekly. A digest of the protocol: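 Athymic BALB/c nude females were injected s.c. with 5×10^6 MDA-MB-231 cells in 300 μl of DMEM:Matrigel (1:1). From day 14, at tumours of ~50 mm3, mice received 0.3 μg/kg i.v. thrice weekly against a saline vehicle. Caliper volumes were calculated as 0.52 × width² × length. Growth rate is the slope of the linear regression of volume over time, mean ± SD.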

The subject of data set [9] is F3II cells injected into the tail vein. The experiment in a line: Experimental lung metastases assay. The data set is classed as in vivo, BALB/c mice. The settings on record: 0.3 μg/kg i.v., two doses (time zero and 24 h), day 21. Put shortly: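 Female 8-week-old SPF BALB/c mice received 2×10^5 F3II cells in DMEM via the tail vein. Peptide at 0.3 μg/kg was given i.v. twice: at time zero and 24 h after cell injection. On day 21, lungs were excised, weighed, fixed in Bouin's solution and photographed, and lung nodules were counted.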

For data set [10], the system named is HMVEC-L human microvascular endothelial cells. Put plainly: Endothelial cell morphogenesis. The data set is classed as cell-based. The following applies: 100 nM, 24 h.
Data set [11] concerns MDA-MB-231 human breast carcinoma cells. The experiment in a line: Cell proliferation assay. The following applies: MDA-MB-231, tolvaptan 1,500 nM plus [V^4Q^5]dDAVP 1,500 nM. The format is cell-based. A digest of the protocol: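 MDA-MB-231 cells were seeded at 2.5×10^3 per 200 μl in complete DMEM and attached overnight. They were then given 1,500 nM test peptide alone or with the competitive V2r antagonist tolvaptan (1,500 nM) for 72 h. MTT was added for 4 h, DMSO used to solubilise, and absorbance read at 570 nm. Untreated control was set as 100%. There were at least three independent experiments, mean ± SEM.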

A word on the Ki: it is a dissociation constant, usually derived from enzyme kinetics or from competition with a known ligand. As usually defined, the IC50 is the concentration that gives 50% inhibition. Turning to `NC(=O)CC[C@@H]1NC(=O)[C@H](Cc2ccccc2)NC(=O)[C@H](Cc2ccc(O)cc2)NC(=O)CCSSC[C@@H](C(=O)N2CCC[C@H]2C(=O)N[C@H](CCCN=C(N)N)C(=O)NCC(N)=O)NC(=O)[C@H](CC(N)=O)NC1=O` [dDAVP, 1-deamino-8-D-arginine vasopressin], in [1], the “cytostatic effect on F3II cells” value is listed as “mild cytostatic effect”. In [2], the “time of peak levels of VWF release” value was 60 to 90 min. The Ki in [3] was 23.3 nM. Also, the half-inhibitory concentration (IC50) in [4] was found to be 1440 nM. The “effect on proliferation in MCF-7 cell cultures” value in data set [5] was “mild reduction of proliferation”. In [6] (1 μg/kg single i.v.), this compound displayed an ALT of 22.8±3.4 IU/l, an AST of 36.6±11.6 IU/l, a Creatinine of 0.70 ± 0.16 mg/mL and a Direct bilirubin of 0.13 ± 0.04 mg/dL. For the same compound, in data set [6] (1 μg/kg single i.v.), the Fibrinogen stood at 221.0 ± 67.8 mg/dL, the GGT came to 2.8±0.8 IU/l, the Glucose is on record as 207.0±25.7 ^d mg/dl and the Hematocrit was found to be 40.4±2.3%. In data set [6] (1 μg/kg single i.v.), the RBC was 5.2±0.3 10^6/ml, the Total protein amounted to 6.6 ± 0.8 g/dL, the WBC is reported as 4.8±0.3 10^3/ml and the Weight was determined as 234.2 ± 8.1 g. In data set [6] (10 μg/kg single i.v.), the ALT is listed as 22.6±3.4 IU/l, the AST is reported as 30.0±5.6 IU/l, the Creatinine was found to be 0.65 ± 0.08 mg/mL and the Direct bilirubin was 0.14±0.02 ^d mg/dl. Further, in data set [6] (10 μg/kg single i.v.), the Fibrinogen amounted to 226.7 ± 48.4 mg/dL, the GGT worked out at 2.6±0.9 IU/l, the Glucose is 218.8±20.0 ^d mg/dl and the Hematocrit is on record as 40.5±2.7%. For the same compound, in data set [6] (10 μg/kg single i.v.), the RBC was 5.5±0.3 10^6/ml, the Total protein amounted to 6.9 ± 0.5 g/dL, the WBC is on record as 4.4±0.5 10^3/ml and the Weight was found to be 240.3 ± 9.4 g. For the same compound, in [6] (100 μg/kg single i.v.), the ALT is 21.3±2.1 IU/l, the AST came out at 47.5±17.8 IU/l, the Creatinine is 0.70 ± 0.09 mg/mL and the Direct bilirubin is recorded as 0.17±0.03 ^d mg/dl. In data set [6] (100 μg/kg single i.v.), the Fibrinogen stood at 243.0 ± 63.1 mg/dL, the GGT was 3.0±1.2 IU/l, the Glucose was 230.7±12.1 ^d mg/dl and the Hematocrit turned out to be 41.8±3.4%. Further, in [6] (100 μg/kg single i.v.), the RBC is listed as 5.7±0.3 10^6/ml, the Total protein was found to be 7.0 ± 0.5 g/dL, the WBC was 4.1±0.7 10^3/ml and the Weight amounted to 241.8 ± 16.8 g. Besides, in data set [6] (reference standard, single i.v. 1, 10 or 100 μg/kg), the safety profile entry is “consistent with previous observations”. The spontaneous lung metastases result in data set [7] (0.3 μg/kg i.v. thrice weekly for 6 weeks, day 50) is listed as “not significant”. Moreover, in [7] (0.3 μg/kg i.v. thrice weekly, mean ± SD, P>0.05, control 1822.3±1185), the final tumour volume is reported as 1574.8±466.1 mm^3. Further, in [8], the “reduction in the number of blood vessels (intratumoural vascular density)” value was found to be 30%. In data set [8] (mean ± SD, control 7.44±0.66), the tumour growth rate is 5.72±0.72 mm^3/day. Moreover, the “reduction of the number of lung nodules” value in data set [9] stood at 32%. Besides, the capillary-like tube formation entry in data set [10] is recorded as “did not displayed any significant effects”.

4-valine-dDAVP: the “affinity for the human V2r relative to dDAVP” value in [3] (higher affinity than dDAVP ref 5) is 10 fold. Also, in data set [3], the Ki is 2.2 nM.

For `Cc1ccccc1C(=O)Nc1ccc(C(=O)N2CCCC(O)c3cc(Cl)ccc32)c(C)c1` (stereo not drawn) [tolvaptan], in data set [11], the “blockade of growth-modulating activity of [V^4Q^5]dDAVP” value is on record as “completely abolished”.
